Measurements taken from ChEMBL document CHEMBL2321795, “Solubility-driven optimization of (pyridin-3-yl) benzoxazinyl-oxazolidinones leading to a promising antibacterial agent” (J Med Chem, 2013).
Values after ≈ are worked out from the molar mass of the structure shown.

Key:
Assay type in all cases: functional
[1] = tested on: Enterococcus faecalis; assay: Antibacterial activity against Enterococcus faecalis after 16 hrs by NCCLS agar dilution method
Outline: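 Agar dilution MIC per NCCLS, 6 E. faecalis strains. Stock was 320 μg/mL in 50% water/DMSO, serially 2-fold diluted in sterile water, then 10-fold into Mueller–Hinton agar to give 16–0.03125 μg/mL final. Inocula came from MH broth cultures grown 8 h at 35 °C, adjusted to 0.5 McFarland and spotted by multipoint inoculator. Plates were read after 16 h at 35 °C.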

[2] = tested on: Streptococcus pneumoniae; assay: Antibacterial activity against penicillin-resistant Streptococcus pneumoniae after 16 hrs by NCCLS agar dilution method
Outline: (§1)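 Agar dilution MIC. Stocks were 320 μg/mL in 50% aqueous DMSO, 2-fold serially diluted in sterile water, then diluted 10-fold into Mueller–Hinton agar to give 16–0.03125 μg/mL final. Organisms were grown in MH broth at 35 °C for 8 h and adjusted to 0.5 McFarland. They were spotted onto drug-containing plates with a multipoint inoculator and incubated at 35 °C for 16 h. Linezolid was the positive control.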

[3] = tested on: Staphylococcus epidermidis; assay: Antibacterial activity against methicillin-sensitive Staphylococcus epidermidis after 16 hrs by NCCLS agar dilution method; outline: as §1
[4] = tested on: Staphylococcus aureus; assay: Antibacterial activity against methicillin-sensitive Staphylococcus aureus after 16 hrs by NCCLS agar dilution method; outline: as §1
[5] = tested on: Staphylococcus epidermidis; assay: Antibacterial activity against methicillin-resistant Staphylococcus epidermidis after 16 hrs by NCCLS agar dilution method; outline: as §1
[6] = tested on: Staphylococcus aureus; assay: Antibacterial activity against methicillin-resistant Staphylococcus aureus after 16 hrs by NCCLS agar dilution method; outline: as §1

Row | Compound | MIC [1] | MIC [2] | MIC [3] | MIC [4] | MIC [5] | MIC [6]
1 | N#Cc1ccc(-c2ccc3c(c2)OC[C@H]2[C@H](CN)OC(=O)N32)cn1 | > 16 µg/mL | > 16 µg/mL | > 16 µg/mL | > 16 µg/mL |  | 
2 | O=C1O[C@@H](CO)[C@@H]2COc3cc(-c4ccc(C(F)(F)F)nc4)ccc3N12 | > 16 µg/mL | > 16 µg/mL | > 16 µg/mL | > 16 µg/mL |  | 
3 | CC(=O)N1CCN(c2ccc(-c3ccc4c(c3)OC[C@H]3[C@H](CO)OC(=O)N43)cn2)C1=O | 4 µg/mL (≈ 9.42 µM) | 8 µg/mL (≈ 18.8 µM) | 4 µg/mL (≈ 9.42 µM) | 8 µg/mL (≈ 18.8 µM) | 8 µg/mL (≈ 18.8 µM) | 4 µg/mL (≈ 9.42 µM)
4 | Cn1nnc(-c2ccc(-c3ccc4c(c3)OC[C@H]3[C@H](CO)OC(=O)N43)cn2)n1 | 4 µg/mL (≈ 10.5 µM) | 1 µg/mL (≈ 2.63 µM) | 1 µg/mL (≈ 2.63 µM) | 1 µg/mL (≈ 2.63 µM) | 1 µg/mL (≈ 2.63 µM) | 1 µg/mL (≈ 2.63 µM)
5 | CN1CCN(c2ccc(-c3ccc4c(c3)OC[C@H]3[C@H](CO)OC(=O)N43)cn2)C1=O | 8 µg/mL (≈ 20.2 µM) | 4 µg/mL (≈ 10.1 µM) | 2 µg/mL (≈ 5.05 µM) | 2 µg/mL (≈ 5.05 µM) | 4 µg/mL (≈ 10.1 µM) | 2 µg/mL (≈ 5.05 µM)
6 | O=C1O[C@@H](CO)[C@@H]2COc3cc(-c4ccc(CO)nc4)ccc3N12 | 4 µg/mL (≈ 12.2 µM) | 2 µg/mL (≈ 6.09 µM) | 0.5 µg/mL (≈ 1.52 µM) | 1 µg/mL (≈ 3.05 µM) | 0.5 µg/mL (≈ 1.52 µM) | 1 µg/mL (≈ 3.05 µM)
7 | O=C1O[C@@H](CO)[C@@H]2COc3cc(-c4ccc(C(O)C5CC5)nc4)ccc3N12 (stereo not given in full) | 2 µg/mL (≈ 5.43 µM) | 1 µg/mL (≈ 2.71 µM) | 0.5 µg/mL (≈ 1.36 µM) | 1 µg/mL (≈ 2.71 µM) | 1 µg/mL (≈ 2.71 µM) | 1 µg/mL (≈ 2.71 µM)
8 | O=C1COCCN1c1ccc(-c2ccc3c(c2)OC[C@H]2[C@H](CO)OC(=O)N32)cn1 | 2 µg/mL (≈ 5.03 µM) | 2 µg/mL (≈ 5.03 µM) | 2 µg/mL (≈ 5.03 µM) | 2 µg/mL (≈ 5.03 µM) | 2 µg/mL (≈ 5.03 µM) | 1 µg/mL (≈ 2.52 µM)
9 | CC(O)c1ccc(-c2ccc3c(c2)OC[C@H]2[C@H](CO)OC(=O)N32)cn1 (stereo not given in full) | 2 µg/mL (≈ 5.84 µM) | 2 µg/mL (≈ 5.84 µM) | 1 µg/mL (≈ 2.92 µM) | 1 µg/mL (≈ 2.92 µM) | 1 µg/mL (≈ 2.92 µM) | 1 µg/mL (≈ 2.92 µM)
10 | CN1CCC[C@H]2CN(c3ccc(-c4ccc5c(c4)OC[C@H]4[C@H](CO)OC(=O)N54)cn3)C[C@H]21 | > 32 µg/mL | > 32 µg/mL | 4 µg/mL (≈ 9.16 µM) | 8 µg/mL (≈ 18.3 µM) | 8 µg/mL (≈ 18.3 µM) | 8 µg/mL (≈ 18.3 µM)
11 | O=C1O[C@@H](CO)CN1c1ccc(-c2ccc3c(c2)OC[C@H]2[C@H](CO)OC(=O)N32)cn1 | 0.5 µg/mL (≈ 1.21 µM) | 0.5 µg/mL (≈ 1.21 µM) | 0.5 µg/mL (≈ 1.21 µM) | 0.5 µg/mL (≈ 1.21 µM) | 0.5 µg/mL (≈ 1.21 µM) | 0.5 µg/mL (≈ 1.21 µM)
12 | CC(=O)c1ccc(-c2ccc3c(c2)OC[C@H]2[C@H](CO)OC(=O)N32)cn1 | 2 µg/mL (≈ 5.88 µM) | 8 µg/mL (≈ 23.5 µM) | 4 µg/mL (≈ 11.8 µM) | 2 µg/mL (≈ 5.88 µM) | 4 µg/mL (≈ 11.8 µM) | 2 µg/mL (≈ 5.88 µM)
13 | NC1(c2ccc(-c3ccc4c(c3)OC[C@H]3[C@H](CO)OC(=O)N43)cn2)CC1 | 2 µg/mL (≈ 5.66 µM) | 1 µg/mL (≈ 2.83 µM) | 1 µg/mL (≈ 2.83 µM) | 2 µg/mL (≈ 5.66 µM) | 1 µg/mL (≈ 2.83 µM) | 1 µg/mL (≈ 2.83 µM)
14 | O=C1O[C@@H](CO)[C@@H]2COc3cc(-c4ccc(C5(O)CCCC5)nc4)ccc3N12 | 2 µg/mL (≈ 5.23 µM) | 2 µg/mL (≈ 5.23 µM) | 1 µg/mL (≈ 2.61 µM) | 2 µg/mL (≈ 5.23 µM) | 1 µg/mL (≈ 2.61 µM) | 1 µg/mL (≈ 2.61 µM)
15 | Cc1cc(N2CCOC2=O)ncc1-c1ccc2c(c1)OC[C@H]1[C@H](CO)OC(=O)N21 | 4 µg/mL (≈ 10.1 µM) | 2 µg/mL (≈ 5.03 µM) | 0.5 µg/mL (≈ 1.26 µM) | 0.5 µg/mL (≈ 1.26 µM) | 1 µg/mL (≈ 2.52 µM) | 0.5 µg/mL (≈ 1.26 µM)
16 | CC(C)(O)c1ccc(-c2ccc3c(c2)OC[C@H]2[C@H](CO)OC(=O)N32)cn1 | 4 µg/mL (≈ 11.2 µM) | 2 µg/mL (≈ 5.61 µM) | 1 µg/mL (≈ 2.81 µM) | 1 µg/mL (≈ 2.81 µM) | 2 µg/mL (≈ 5.61 µM) | 1 µg/mL (≈ 2.81 µM)

Row | Compound | MIC [1] | MIC [2] | MIC [3] | MIC [4] | MIC [5] | MIC [6]
17 | O=C1O[C@@H](CO)[C@@H]2COc3cc(-c4ccc(Cn5cnnn5)nc4)ccc3N12 | 4 µg/mL (≈ 10.5 µM) | 4 µg/mL (≈ 10.5 µM) | 1 µg/mL (≈ 2.63 µM) | 2 µg/mL (≈ 5.26 µM) | 1 µg/mL (≈ 2.63 µM) | 2 µg/mL (≈ 5.26 µM)
18 | NCc1ccc(-c2ccc3c(c2)OC[C@H]2[C@H](CO)OC(=O)N32)cn1 | 4 µg/mL (≈ 12.2 µM) | 4 µg/mL (≈ 12.2 µM) | 1 µg/mL (≈ 3.05 µM) | 2 µg/mL (≈ 6.11 µM) | 0.5 µg/mL (≈ 1.53 µM) | 2 µg/mL (≈ 6.11 µM)
19 | O=C1O[C@@H](CO)[C@@H]2COc3cc(-c4ccc(N5C[C@@H]6CCCN[C@@H]6C5)nc4)ccc3N12 | 16 µg/mL (≈ 37.9 µM) | 8 µg/mL (≈ 18.9 µM) | 4 µg/mL (≈ 9.47 µM) | 4 µg/mL (≈ 9.47 µM) | 4 µg/mL (≈ 9.47 µM) | 8 µg/mL (≈ 18.9 µM)
20 | CN1CCN(c2ccc(-c3ccc4c(c3)OC[C@H]3[C@H](CO)OC(=O)N43)cn2)C(=O)C1 | 16 µg/mL (≈ 39 µM) | 4 µg/mL (≈ 9.75 µM) | 2 µg/mL (≈ 4.87 µM) | 2 µg/mL (≈ 4.87 µM) | 2 µg/mL (≈ 4.87 µM) | 2 µg/mL (≈ 4.87 µM)
21 | O=C1O[C@@H](CO)[C@@H]2COc3cc(-c4ccc(N5CCC(O)CC5)nc4)ccc3N12 | > 32 µg/mL | 2 µg/mL (≈ 5.03 µM) | 4 µg/mL (≈ 10.1 µM) | 2 µg/mL (≈ 5.03 µM) | 2 µg/mL (≈ 5.03 µM) | 2 µg/mL (≈ 5.03 µM)
22 | CN1CCC(Oc2ccc(-c3ccc4c(c3)OC[C@H]3[C@H](CO)OC(=O)N43)cn2)CC1 | > 32 µg/mL | 16 µg/mL (≈ 38.9 µM) | 4 µg/mL (≈ 9.72 µM) | 4 µg/mL (≈ 9.72 µM) | 8 µg/mL (≈ 19.4 µM) | 4 µg/mL (≈ 9.72 µM)
23 | CN1CC(c2ccc(-c3ccc4c(c3)OC[C@H]3[C@H](CO)OC(=O)N43)cn2)OC1=O (stereo not given in full) | 1 µg/mL (≈ 2.52 µM) | 1 µg/mL (≈ 2.52 µM) | 0.25 µg/mL (≈ 0.629 µM) | 0.5 µg/mL (≈ 1.26 µM) | 0.5 µg/mL (≈ 1.26 µM) | 0.5 µg/mL (≈ 1.26 µM)
24 | CN1C[C@H](c2ccc(-c3ccc4c(c3)OC[C@H]3[C@H](CO)OC(=O)N43)cn2)OC1=O | 2 µg/mL (≈ 5.03 µM) | 2 µg/mL (≈ 5.03 µM) | 0.5 µg/mL (≈ 1.26 µM) | 1 µg/mL (≈ 2.52 µM) | 1 µg/mL (≈ 2.52 µM) | 1 µg/mL (≈ 2.52 µM)
25 | CCO/N=C(\C)c1ccc(-c2ccc3c(c2)OC[C@H]2[C@H](CO)OC(=O)N32)cn1 | > 32 µg/mL | > 32 µg/mL | > 32 µg/mL | > 32 µg/mL |  | 
26 | C[C@@H](O)C(O)c1ccc(-c2ccc3c(c2)OC[C@H]2[C@H](CO)OC(=O)N32)cn1 (stereo not given in full) | 4 µg/mL (≈ 10.7 µM) | 2 µg/mL (≈ 5.37 µM) | 1 µg/mL (≈ 2.69 µM) | 2 µg/mL (≈ 5.37 µM) | 1 µg/mL (≈ 2.69 µM) | 2 µg/mL (≈ 5.37 µM)
27 | CCN1CCN(c2ccc(-c3ccc4c(c3)OC[C@H]3[C@H](CO)OC(=O)N43)cn2)CC1 | 4 µg/mL (≈ 9.74 µM) | 8 µg/mL (≈ 19.5 µM) | 2 µg/mL (≈ 4.87 µM) | 4 µg/mL (≈ 9.74 µM) | 4 µg/mL (≈ 9.74 µM) | 4 µg/mL (≈ 9.74 µM)
28 | O=C1O[C@H](CO)CN1c1ccc(-c2ccc3c(c2)OC[C@H]2[C@H](CO)OC(=O)N32)cn1 | 0.5 µg/mL (≈ 1.21 µM) | 0.5 µg/mL (≈ 1.21 µM) | 0.5 µg/mL (≈ 1.21 µM) | 0.5 µg/mL (≈ 1.21 µM) | 0.5 µg/mL (≈ 1.21 µM) | 0.5 µg/mL (≈ 1.21 µM)
29 | CC(C)N1CC(c2ccc(-c3ccc4c(c3)OC[C@H]3[C@H](CO)OC(=O)N43)cn2)OC1=O (stereo not given in full) | 1 µg/mL (≈ 2.35 µM) | 2 µg/mL (≈ 4.7 µM) | 1 µg/mL (≈ 2.35 µM) | 1 µg/mL (≈ 2.35 µM) | 2 µg/mL (≈ 4.7 µM) | 1 µg/mL (≈ 2.35 µM)
30 | CC(C)N1CCN(c2ccc(-c3ccc4c(c3)OC[C@H]3[C@H](CO)OC(=O)N43)cn2)C1=O | 8 µg/mL (≈ 18.8 µM) | 4 µg/mL (≈ 9.42 µM) | 2 µg/mL (≈ 4.71 µM) | 4 µg/mL (≈ 9.42 µM) | 4 µg/mL (≈ 9.42 µM) | 2 µg/mL (≈ 4.71 µM)
31 | CC(C)N1CCN(c2ccc(-c3ccc4c(c3)OC[C@H]3[C@H](CO)OC(=O)N43)cn2)C(=O)C1 | 16 µg/mL (≈ 36.5 µM) | 4 µg/mL (≈ 9.12 µM) | 2 µg/mL (≈ 4.56 µM) | 2 µg/mL (≈ 4.56 µM) | 2 µg/mL (≈ 4.56 µM) | 2 µg/mL (≈ 4.56 µM)
